Source: ChEMBL document CHEMBL1136360, “2,5-disubstituted 3,4-dihydro-2H-benzo[b][1,4]thiazepines as potent and selective V2 arginine vasopressin receptor antagonists” (Bioorg Med Chem Lett, 2003)

Assays:
Vasopressin V1a receptor [1] = target: T1, Vasopressin V1a receptor (Homo sapiens, UniProt P37288); assay: Ability to displace [3H]arginine vasopressin in cloned human V1a receptor
Method in brief: (§1)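 Radioligand displacement of 3H-arginine vasopressin from cloned human V1a or V2 receptors. Single-concentration lines are read as percent inhibition at […].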

Vasopressin V2 receptor [2] = target: T2, Vasopressin V2 receptor (Homo sapiens, UniProt P30518); assay: Ability to displace [3H]arginine vasopressin in cloned human V2 receptor; method in brief: as §1
T2 sequence (P30518 whole entry): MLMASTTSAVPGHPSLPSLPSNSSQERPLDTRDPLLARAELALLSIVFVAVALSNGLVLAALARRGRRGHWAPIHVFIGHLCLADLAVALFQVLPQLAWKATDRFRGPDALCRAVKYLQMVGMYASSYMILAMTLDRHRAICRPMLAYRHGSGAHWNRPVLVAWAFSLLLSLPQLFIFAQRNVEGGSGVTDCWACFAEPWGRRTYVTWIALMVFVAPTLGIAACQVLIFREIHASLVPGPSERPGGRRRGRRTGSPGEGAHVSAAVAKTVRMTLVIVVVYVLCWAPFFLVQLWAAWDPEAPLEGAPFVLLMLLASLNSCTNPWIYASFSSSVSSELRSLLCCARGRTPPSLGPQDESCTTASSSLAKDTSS

Vasopressin V1a receptor [3] = target: T1, Vasopressin V1a receptor; assay: Inhibition of vasopressin induced calcium […] in human V1a receptor expressing cells; format: functional
Method in brief: (§2)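 Functional antagonism in cells expressing the human receptor. For V2, inhibition of vasopressin-induced cAMP accumulation. For V1a, inhibition of vasopressin-induced calcium mobilization.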

Vasopressin V2 receptor [4] = target: T2, Vasopressin V2 receptor; assay: Inhibition of vasopressin induced cAMP accumulation in human V2 receptor expressing cells; format: functional; method in brief: as §2
Rattus norvegicus [5] = assay: Effect on urine volume at a dose of 3 mg/kg in hydrated 10 male rats was determined; format: functional
Method in brief: (§3)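 Conscious, hydrated male Sprague–Dawley rats dosed orally with test compound in 0.5% hydroxypropyl-methylcellulose vehicle, or with vehicle alone (3–100 mg/kg). Urine collected over 4 h. Urine volume (mL) and osmolality (mOsmol/Kg) reported as mean with error, about 10 animals per group. Significance judged at p<0.05 versus vehicle.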

Rattus norvegicus [6] = assay: Effect on urine volume at a dose of 30 mg/kg in hydrated 10 male rats was determined; format: functional; method in brief: as §3
Rattus norvegicus [7] = assay: Effect on urine osmolality at a dose of 3 mg/kg in hydrated 10 male rats was determined; format: functional; method in brief: as §3
Rattus norvegicus [8] = assay: Effect on urine osmolality at a dose of 10 mg/kg in hydrated 10 male rats was determined; format: functional; method in brief: as §3
Rattus norvegicus [9] = assay: Effect on urine volume at a dose of 100 mg/kg in hydrated 10 male rats was determined
Rattus norvegicus [10] = assay: Effect on urine volume at a dose of 10 mg/kg in hydrated 10 male rats was determined; format: functional; method in brief: as §3
Rattus norvegicus [11] = assay: Effect on urine osmolality at a dose of 30 mg/kg in hydrated 10 male rats was determined; format: functional; method in brief: as §3
Rattus norvegicus [12] = assay: Effect on urine osmolality at a dose of 100 mg/kg in hydrated 10 male rats was determined; format: functional; method in brief: as §3

T1 sequence (P37288 whole entry): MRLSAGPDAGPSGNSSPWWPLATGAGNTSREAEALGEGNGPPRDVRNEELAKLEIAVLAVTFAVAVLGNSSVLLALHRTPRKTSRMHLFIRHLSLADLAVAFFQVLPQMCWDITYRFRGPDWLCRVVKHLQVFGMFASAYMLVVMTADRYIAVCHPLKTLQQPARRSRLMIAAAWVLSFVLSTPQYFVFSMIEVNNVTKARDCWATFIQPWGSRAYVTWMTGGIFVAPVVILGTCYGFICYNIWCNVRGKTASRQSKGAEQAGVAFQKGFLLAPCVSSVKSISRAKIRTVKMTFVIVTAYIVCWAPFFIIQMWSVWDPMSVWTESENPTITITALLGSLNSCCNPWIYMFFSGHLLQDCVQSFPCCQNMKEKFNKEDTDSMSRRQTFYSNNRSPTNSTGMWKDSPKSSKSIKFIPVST

Structure (SMILES) | IC50 (Vasopressin V1a receptor [1]) | IC50 (Vasopressin V2 receptor [2]) | IC50 (Vasopressin V1a receptor [3]) | IC50 (Vasopressin V2 receptor [4]) | other results
CN(C)CC1CCN(C(=O)c2ccc(NC(=O)c3ccccc3-c3ccccc3)cc2)c2ccccc2S1 (centres undefined) | 1200 nM | 430 nM |  |  | 
O=C(O)CC[C@H]1CCN(C(=O)c2ccc(NC(=O)c3ccccc3-c3ccccc3)cc2)c2ccccc2S1 | 140 nM | 15 nM | 2010 nM | 30 nM | 
O=C(Nc1ccc(C(=O)N2CCC(CCS(=O)(=O)O)Sc3ccccc32)cc1)c1ccccc1-c1ccccc1 (centres undefined) | 1150 nM |  |  |  | 
O=C(Nc1ccc(C(=O)N2CCC(CCF)Sc3ccccc32)cc1)c1ccccc1-c1ccccc1 (centres undefined) | 180 nM | 85 nM |  |  | 
O=C(Nc1ccc(C(=O)N2CCC(CC(F)F)Sc3ccccc32)cc1)c1ccccc1-c1ccccc1 (centres undefined) | 160 nM | 100 nM |  |  | 
O=C(O)CC[C@@H]1CCN(C(=O)c2ccc(NC(=O)c3ccccc3-c3ccccc3)cc2)c2ccccc2S1 | 314 nM | 16 nM | 4630 nM | 40 nM | 
O=C(Nc1ccc(C(=O)N2CCC(CCO)Sc3ccccc32)cc1)c1ccccc1-c1ccccc1 (centres undefined) | 97 nM | 8 nM | 150 nM | 100 nM | 

Further lines, with some results ahead:

IC50 (Vasopressin V1a receptor [1]) | IC50 (Vasopressin V2 receptor [2]) | IC50 (Vasopressin V1a receptor [3]) | IC50 (Vasopressin V2 receptor [4]) | Structure (SMILES) | other results
1140 nM | 8 nM | 1760 nM | 30 nM | O=C(O)C[C@@H]1CCN(C(=O)c2ccc(NC(=O)c3ccccc3-c3ccccc3)cc2)c2ccccc2S1 | Urine volume (Rattus norvegicus [5]): 2.2 mL; Urine volume (Rattus norvegicus [6]): 15.7 mL; Urine osmolality (Rattus norvegicus [7]): 529 mOsmol kg-1; Urine osmolality (Rattus norvegicus [8]): 299 mOsmol kg-1; Urine volume (Rattus norvegicus [9]): 13.8 mL; Urine volume (Rattus norvegicus [10]): 7.3 mL; Urine osmolality (Rattus norvegicus [11]): 161 mOsmol kg-1; Urine osmolality (Rattus norvegicus [12]): 177 mOsmol kg-1
729 nM | 7 nM | 740 nM | 40 nM | O=C(O)CC1CCN(C(=O)c2ccc(NC(=O)c3ccccc3-c3ccccc3)cc2)c2ccccc2S1 (centres undefined) | 
440 nM | 7 nM | 2130 nM | 36 nM | O=C(O)C[C@H]1CCN(C(=O)c2ccc(NC(=O)c3ccccc3-c3ccccc3)cc2)c2ccccc2S1 | 
